# Screening results: PubChem BioAssay, Sanford-Burnham Center for Chemical Genomics
# In the library only some 1.5% were active in any assay of this set; here they are far more common.
# APJ agonist: agonists of human APJ apelin receptor; CHO-K1 APJ PathHunter beta-arrestin, luminescence; 0% DMSO wells, 100% apelin; P35414; activation, % at 20 µM; 330,000 compounds, 0.11% hits;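 active means activation more than six SD over the plate average, tested at 20 µM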;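 further: 0% = DMSO alone and 100% = apelin-13 at 10 nM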
#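 system = engineered CHO-K1 APJ arrestin reporter cells | input = 1000 cells per well | timing = overnight seeding, 90 min compound at 25 °C, 1 h detection | measured by = enzyme-fragment complementation luminescence | read-out = beta-arrestin recruitment to APJ as agonist activity, luminescent signal | control set = negative DMSO alone, positive Apelin-13 at 10 nM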
# CCR6 antagonist: CCR6 (human) receptor antagonism. P51684. CHO-K1 CCR6 PathHunter beta-arrestin, luminescence, CCL20-stimulated. inhibition, % at 20 µM. 340,000 compounds, 0.49% hits. AID 493098;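 active means compounds whose inhibition of the agonist-driven luminescence signal at 20 µM reaches about 50%, limit read from the data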;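 further: cells stimulated with CCL20 at 14 nM final; plate controls were DMSO with CCL20 for no effect and DMSO without agonist for full effect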
# Target sequence (P51684 whole entry, looked up): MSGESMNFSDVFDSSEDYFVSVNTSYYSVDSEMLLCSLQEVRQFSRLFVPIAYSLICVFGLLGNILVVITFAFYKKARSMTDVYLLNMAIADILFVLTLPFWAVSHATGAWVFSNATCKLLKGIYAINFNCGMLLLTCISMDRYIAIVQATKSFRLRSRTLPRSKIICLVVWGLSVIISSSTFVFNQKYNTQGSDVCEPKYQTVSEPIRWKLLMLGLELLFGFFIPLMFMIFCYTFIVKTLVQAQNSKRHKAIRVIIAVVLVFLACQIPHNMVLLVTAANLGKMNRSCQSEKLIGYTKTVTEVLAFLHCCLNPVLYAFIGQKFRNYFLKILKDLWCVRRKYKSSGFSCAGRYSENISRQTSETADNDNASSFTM
# EBI2 block: EBI2 (human) antagonism; P32249; EBI2 beta-arrestin recruitment, luminescence, 7a,25-OHC stimulated; inhibition, % at 5 µM; 360,000 compounds, 0.81% hits; AID 651636; in the data active means inhibition above about 38%;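 further: enzyme fragment complementation signal reports receptor beta-arrestin coupling in cells; 0% = agonist plus DMSO wells and 100% = wells without agonist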
# CXCR6 inh: blocks human CXCR6 beta-arrestin recruitment. 360,000 compounds, 0.36% hits. CHO-K1 PathHunter CXCR6 beta-arrestin, luminescence. inhibition, % at 20 µM. O00574; in the data active means inhibition above about 34%, passing the limit was not always enough;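 further: antagonist mode with CXCL16 agonist at 10 nM final; 0% = 10 nM CXCL16 with DMSO and 100% = unstimulated wells without agonist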
# APJ antag: blocks the human apelin receptor APJ | CHO-K1 APJ beta-arrestin complementation, luminescence | inhibition, % at 20 µM | 330,000 compounds, 0.32% hits | AID 2521;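 active means inhibition above about 40% at 20 µM, limit read from the data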;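 further: cells challenged with 10 nM apelin-13 agonist together with compound; plate controls were apelin-13 plus DMSO wells for no effect and DMSO wells lacking apelin-13 for full effect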
# Active calls of the source: *; / = no result shown.
SMILES,APJ agonist,CCR6 antagonist,EBI2 block,CXCR6 inh,APJ antag
O=C(N/N=C/c1cc([N+](=O)[O-])ccc1O)c1ccc2c(c1)OCCO2,-1,33,76*,6,6
O=[N+]([O-])c1ccc2[nH]c(O)c(N=NC(=S)Nc3cccnc3)c2c1,-4,70*,30,42*,34
CCCC(=O)N(C1CC(C)C(C#N)(C#N)C1(C#N)C#N)N(C)C (configuration not stated),-5,94*,30,81*,32
COC(=O)c1cc(=O)n(CCc2ccccc2F)c(=Nc2ccc(F)c(Cl)c2)s1,5,17,69*,0,12
O=C(CSc1nc(-c2cccs2)cc(C(F)(F)F)n1)NCCCn1ccnc1,6,2,6,7,-3
Cc1nn(Cc2ccc(F)cc2)c(C)c1NC(=O)c1cnn2c1NC(c1cccs1)CC2C(F)(F)F (configuration not stated),1,-2,37*,7,-17
CCC(CC)C(=O)N(C)c1c(C)nc2c(OCC3CCCCC3)cccn12,/,/,14,3,/
CCCCNC(=O)c1nc(C2CCN(S(=O)(=O)c3cccc(C(F)(F)F)c3)CC2)oc1-c1ccccc1,/,/,4,1,/
COc1ccc(C2CCCCCN2C(=O)C2CCN(S(=O)(=O)c3ccc(C)cc3)CC2)cc1 (configuration not stated),/,/,3,2,/
O=C(Oc1ccccc1/C=C\C(=O)c1cc2ccccc2o1)c1ccccc1,-1,37,48*,19,-22
Oc1cccc(/C=C/c2ccc3cccc(O)c3n2)c1,0,31,-6,30,-10
Cc1ccc(S(=O)(=O)/N=C2/C=C(Sc3ncn[nH]3)C(=O)c3ccccc32)cc1,/,92*,0,81*,/
CCOc1cc(N2CCOCC2)c(OCC)cc1NC(=O)c1cc(S(=O)(=O)N2CCOCC2)ccc1F,0,-19,1,0,-14
Cc1[nH]c2ccccc2c1C1=CC(=O)C=CC1=O,/,/,-14,70*,/
COC(=O)CN1C(=O)COc2ccc(S(=O)(=O)N3CCCCC3)cc21,/,/,-3,1,/
Cc1nnc(N=c2ssnc2Cl)o1,-1,56*,41*,13,21
CCCS(=O)(=O)NC(=O)C1(C)CCN(C(=O)c2cc(C(C)(C)C)nn2C)C1 (configuration not stated),/,/,-14,3,/
CC1(C)OC(=O)C2=C(C[C@@H](C3CC3)O[C@@H]2C2CC2)O1,/,/,-8,-3,/
COc1ccc(NC(=O)Cc2ccccc2)cn1,0,6,-2,-7,0
Cc1cc(N(CCO)CCO)ccc1N=Nc1cc(F)ccc1F,-9,44,15,30,61*
Nc1[nH]c(C(=O)c2ccccc2)c(-c2ccc(Cl)cc2Cl)c1C(=O)c1ccc(Br)cc1,/,/,-5,11,/
Cc1ccc(CCNC(=O)C2CCC(CNc3c(N4CCC(C)CC4)c(=O)c3=O)CC2)cc1 (configuration not stated),-2,16,4,5,-4
FC(F)(F)c1nnc(-c2ccccc2)nc1Oc1ccc(Cl)cc1Cl,-4,56*,-8,29,8
CCOC(=O)C1=CCC(c2ccc(N(CC)CC)cc2)N(S(=O)(=O)c2ccc(C)cc2)C1c1ccc([N+](=O)[O-])cc1 (configuration not stated),/,/,8,/,/
COc1cc(/C=C/C(=O)/C=C(O)/C=C/c2ccc(O)c(OC)c2)ccc1O,-8,54*,-4,33,4
SMILES,APJ agonist,CCR6 antagonist,EBI2 block,CXCR6 inh,APJ antag
COc1ccccc1N1CCN(C(=O)c2cccs2)CC1,0,6,-18,-9,15
COc1ccc2oc(-c3ccc(NC(=O)c4ccc(N5CCOCC5)c([N+](=O)[O-])c4)cc3)nc2c1,10,4,-9,6,-5
O=S(=O)(c1cccc(C(F)(F)F)c1)N1CCN(CC(O)COCc2ccccc2)CC1 (configuration not stated),-1,5,14,-5,-9
COCCOC(=O)c1c(NC(=O)CN2CCOCC2)sc(C(N)=O)c1C,1,-1,-9,-7,3
O=C1C(Nc2ccccc2)=C/C(=N/S(=O)(=O)c2cccs2)c2ccccc21,/,64*,16,42*,/
O=C(/C=C/c1ccc(O)c(O)c1)c1ccccc1O,-4,52*,6,22,43*
CCN(CC)CCCN1C(=O)C(O)=C(C(=O)c2ccco2)C1c1ccc(OC(C)C)cc1 (configuration not stated),2,93*,-3,1,-15
